Assay results pooled from the literature.
Lines come from different studies, so protocols differ. pEC50, pIC50: −log10 of the molar value. ≈ marks a conversion by molar mass, not a printed value.

With CC(C)/N=c1\cc2n(-c3ccc(Cl)cc3)c3ccccc3nc-2cc1Nc1ccc(Cl)cc1 the MIC was 3.75 µM (≈ 1.78 µg/mL) (Mycobacteroides abscessus; microbial growth; clinical isolate).
CN(C)c1cc(NC(=O)Cc2cscn2)c(O)c2c1C[C@H]1C[C@H]3[C@H](N(C)C)C(O)=C(C(N)=O)C(=O)[C@@]3(O)C(O)=C1C2=O gave an IC50 of 0.23 µg/mL (Mycobacteroides abscessus; microbial growth, resazurin; ATCC19977).
The activity vs control of COc1cc(C#CC(=O)C(C)C)ccc1O is reported as 94% (Pseudomonas aeruginosa; microbial growth, absorbance; 10 µM, 24 h).
For CCOC(=O)CNC(=O)CO/N=c1\cc2n(-c3ccc(Cl)cc3)c3ccccc3nc-2cc1Nc1ccc(Cl)cc1, the MIC was over 30 µM (Mycobacteroides abscessus; microbial growth; clinical isolate).
With COc1ccccc1C(=O)C#Cc1ccc(F)c(F)c1 the activity vs control was 83% (Pseudomonas aeruginosa; microbial growth, absorbance; 100 µM, 24 h).
For C=C(F)C(=O)N1CCN(c2nc(OC[C@@H]3CCCN3C)nc3c2CCN(c2cccc4cccc(Cl)c24)C3)C[C@@H]1CC#N, the pIC50 was 8.24 (SW837; cell growth or viability, ATP luminescence; 3D culture).
For O=C(NO)c1ccc(CNc2nc3cccc(-c4ccc5c(c4)OCO5)n3n2)cc1, the GI50 was 0.47 µM (DU-145; cell growth or viability, SRB).
O=C1CC[C@H](N2Cc3cc(N4CCN(CC5CCN(c6ccc([C@@H]7c8ccc(O)cc8CC[C@@H]7c7ccccc7)cc6)CC5)CC4)ccc3C2=O)C(=O)N1 has a GI50 of 0.0045 µM (T47D; cell growth or viability, ATP luminescence; 5 days).
COc1ccc(C(=O)C#Cc2ccc(O)c(OC)c2)cc1 gave an activity vs control of 95% (Pseudomonas aeruginosa; microbial growth, absorbance; 10 µM, 24 h).
With C=CCO/N=c1\cc2n(-c3ccc(Cl)cc3)c3ccccc3nc-2cc1Nc1ccc(Cl)cc1 the MIC was over 30 µM (Mycobacteroides abscessus; microbial growth; clinical isolate).
The activity vs control of COc1cc(C#CC(=O)C2CCCCC2)ccc1O is reported as 81% (Pseudomonas aeruginosa; microbial growth, absorbance; 10 µM, 24 h).
CO/N=c1\cc2n(-c3ccc(Cl)cc3)c3ccccc3nc-2cc1Nc1ccc(Cl)cc1 has an MIC of over 30 µM (Mycobacteroides abscessus; microbial growth; clinical isolate).
CN(C)c1cc(NC(=O)Cc2ccncn2)c(O)c2c1C[C@H]1C[C@H]3[C@H](N(C)C)C(O)=C(C(N)=O)C(=O)[C@@]3(O)C(O)=C1C2=O has an IC50 of 0.59 µg/mL (Mycobacteroides abscessus; microbial growth, resazurin; ATCC19977).
For OC(C#Cc1ccc(F)c(F)c1)c1ccccc1 (stereo not shown), the activity vs control was 97% (Pseudomonas aeruginosa; microbial growth, absorbance; 100 µM, 24 h).
CN(C)c1cc(NC(=O)Cc2ccn(C)n2)c(O)c2c1C[C@H]1C[C@H]3[C@H](N(C)C)C(O)=C(C(N)=O)C(=O)[C@@]3(O)C(O)=C1C2=O gave an IC50 of 0.86 µg/mL (Mycobacteroides abscessus; microbial growth, resazurin; ATCC19977).
O=C(O)CO/N=c1\cc2n(-c3ccc(Cl)cc3)c3ccccc3nc-2cc1Nc1ccc(Cl)cc1 gave an MIC of over 30 µM (Mycobacteroides abscessus; microbial growth; clinical isolate).
The IC50 of CN(C)c1cc(NC(=O)Cc2cncnc2)c(O)c2c1C[C@H]1C[C@H]3[C@H](N(C)C)C(O)=C(C(N)=O)C(=O)[C@@]3(O)C(O)=C1C2=O is reported as 0.74 µg/mL (Mycobacteroides abscessus; microbial growth, resazurin; ATCC19977).
For COc1cc(C#CC(=O)c2ccccc2OC)ccc1O, the activity vs control was 91% (Pseudomonas aeruginosa; microbial growth, absorbance; 10 µM, 24 h).
The IC50 of CN(C)c1cc(NC(=O)CNC(C)(C)C)c(O)c2c1C[C@H]1C[C@H]3[C@H](N(C)C)C(O)=C(C(N)=O)C(=O)[C@@]3(O)C(O)=C1C2=O is reported as 0.28 µg/mL (Mycobacteroides abscessus; microbial growth, resazurin; ATCC19977).
For O=C(CO/N=c1\cc2n(-c3ccc(Cl)cc3)c3ccccc3nc-2cc1Nc1ccc(Cl)cc1)NCc1ccc2c(c1)CCO2, the MIC was over 30 µM (Mycobacteroides abscessus; microbial growth; clinical isolate).
CN(C)c1cc(NC(=O)Cc2cccnc2)c(O)c2c1C[C@H]1C[C@H]3[C@H](N(C)C)C(O)=C(C(N)=O)C(=O)[C@@]3(O)C(O)=C1C2=O gave an IC50 of 1.29 µg/mL (Mycobacteroides abscessus; microbial growth, resazurin; ATCC19977).
For C=CC(=O)NC1CCN(c2ncc3ncnc(Nc4ccc(Oc5ccc6c(c5)ncn6C)c(C)c4)c3n2)CC1, the pEC50 was 1.67 (SW837; cell growth or viability).
